This is a sample that favours compounds with a hit; in the whole collection about 3.9% have one here.
TIM10 inh – TIM10 yeast growth inhibition. S. cerevisiae TIM10 strain growth, BacTiter-Glo luminescence, 24 h. AID 463195. inhibition, % at 10 µM. 1.4% of 330,000 active;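 active means inhibition of 40% or more at the single tested concentration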;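 further: wild-type TIM10 isogenic control strain grown at permissive 25 °C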
tim23-1 inh – tim23-1 yeast growth inhibition; 1.3% of 330,000 active; inhibition, % at 20 µM; S. cerevisiae tim23-1 growth, BacTiter-Glo luminescence, 24 h;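 active means growth inhibition of the mutant yeast at or above 50%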;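 further: temperature-sensitive mutant grown at 25 °C; plate controls were DMSO-treated mutant yeast for no effect and medium wells lacking yeast for full effect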
UPR CHOP act – apoptotic UPR (CHOP) activation; AID 449763; CHO-CHOP luciferase reporter, luminescence; percent of tunicamycin response over DMSO baseline; activation, % at 10 µM; 0.34% of 330,000 active;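 active means at 10 µM dose, activation of 40% or more, normalized to positive control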;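 further: 100% = tunicamycin at 10 µg/mL and 0% = DMSO alone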
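Dosing – one dose, 10 µM in 0.5% DMSO · System – CHO-CHOP cells, stable luciferase reporter of PERK-eIF2a-CHOP signalling · Input – 500 cells/well · Control set – tunicamycin 10 µg/mL final as positive, DMSO-only wells as negative · Timing – 6 h compound treatment, 37 °C · Measure – % activation vs tunicamycin · Technique – luminescence read with Steady-Glo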
tim10-1 inh – tim10-1 yeast growth inhibition | 2.2% of 330,000 active | inhibition, % at 20 µM | S. cerevisiae tim10-1 ts strain growth, BacTiter-Glo, 24 h;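 active means inhibition of at least 40%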;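 further: mutant grown at 25 °C; 0% = DMSO wells with yeast and 100% = wells holding no yeast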
UPR XBP1 act – adaptive UPR (XBP1) activation. AID 463104. activation, % at 20 µM. CHO-XBP1 luciferase reporter, IRE1-XBP1 UPR activation, luminescence; percent of tunicamycin response, DMSO as zero. 0.33% of 330,000 active;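 active means versus positive control, 20 µM dose yields 30% or more activation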;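 further: 100% = tunicamycin at 10 µg/mL and 0% = DMSO only wells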
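Test system: CHO-XBP1 luciferase reporter cells | Buffer or medium: Serum-containing F12 medium, 10% FBS | Schedule: 6 h compound exposure at 37 °C, 5% CO2 | Detection: Steady-Glo luciferase glow luminescence, 10 min after reagent addition | Read-out basis: Activation, % of tunicamycin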
tim10-1 conf – tim10-1 yeast growth inhibition, confirmed; inhibition, % at 20 µM; S. cerevisiae tim10-1 ts strain growth, BacTiter-Glo, 24 h; shares compounds with tim10-1 inh; 56% of 7,400 active; AID 463213;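 active means inhibition of yeast growth at or above a set limit in either of two repeat tests at 20 µM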;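 further: tim10-1 mutant grown at permissive 25 °C to find synthetic lethal compounds; 0% = DMSO yeast wells and 100% = medium wells without yeast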
tim10 confirm – TIM10 yeast growth inhibition, confirmed. 63% of 4,600 active. shares compounds with TIM10 inh. S. cerevisiae tim10 strain growth, BacTiter-Glo luminescence, 24 h. inhibition, % at 10 µM;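 active means inhibition of yeast growth at or above a set limit in either of two replicates at 10 µM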;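 further: this counterscreen used the strain with wild-type TIM10; 0% = yeast with DMSO and 100% = medium wells lacking yeast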
tim23-1 confirm – tim23-1 yeast growth inhibition, confirmed; S. cerevisiae tim23-1 growth, BacTiter-Glo luminescence, 24 h; shares compounds with tim23-1 inh; 83% of 4,400 active; inhibition, % at 20 µM;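 active means inhibition above about 39% in either of two replicate wells at 20 µM, limit read from the data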;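 further: temperature-sensitive tim23-1 mutant grown at 25 °C; 0% = DMSO wells with yeast and 100% = medium wells without yeast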
Starred values were filed as active, the others as inactive.

Results for CCOC(=O)Cc1csc(SCC(=O)NC2CCC(C)CC2)n1 (centres undefined) ?
TIM10 inh: -1.4; tim23-1 inh: 5.0; UPR CHOP act: -1.1; tim10-1 inh: 15.5; UPR XBP1 act: 1.2

Results for c1ccc2c(c1)OCCc1c-2[nH]c2ccccc12 ?
TIM10 inh: 20.0; tim23-1 inh: 60.8*; UPR CHOP act: 1.5; tim10-1 inh: 46.2*; UPR XBP1 act: 1.3; tim10-1 conf: 41.5*; tim23-1 confirm: 58.0*

What do the screens show for `CCN(CC)/C(Sc1ccccc1)=C(\C(Cl)=C(Cl)Cl)[N+](=O)[O-]`?
TIM10 inh: 46.3*; tim23-1 inh: 51.2*; UPR CHOP act: -1.9; tim10-1 inh: 44.1*; UPR XBP1 act: 0.9; tim10-1 conf: 35.1*; tim10 confirm: 18.9; tim23-1 confirm: 50.5*

How did Oc1c(C(c2cccs2)N2CCN(c3ccccc3)CC2)ccc2cccnc12 (centres undefined) do in these assays?
TIM10 inh: 1.2; tim23-1 inh: 58.8*; UPR CHOP act: 87.1*; tim10-1 inh: 55.7*; UPR XBP1 act: 3.6; tim10-1 conf: 40.2*; tim23-1 confirm: 77.8*

How did CCC1Oc2ccc(C)cc2N(CC(=O)NCCN2CCOCC2)C1=O (centres undefined) do in these assays?
TIM10 inh: 4.4; tim23-1 inh: 8.4; UPR CHOP act: -1.8; tim10-1 inh: -15.8; UPR XBP1 act: -6.7

Results for CCc1c(O)cc2n(c1=O)-c1ccc(Cl)cc1C2(C)C ?
TIM10 inh: 42.0*; tim23-1 inh: 52.1*; UPR CHOP act: -2.0; tim10-1 inh: 44.2*; UPR XBP1 act: 1.9; tim10-1 conf: 34.1*; tim10 confirm: -17.0; tim23-1 confirm: 49.2*

What do the screens show for `O=C(Nc1ncc(Br)s1)C(Cc1ccccc1)n1cccc1` (centres undefined)?
TIM10 inh: 57.5*; tim23-1 inh: 66.7*; UPR CHOP act: 1.9; tim10-1 inh: 63.2*; UPR XBP1 act: 1.0; tim10-1 conf: 54.4*; tim10 confirm: 56.7*; tim23-1 confirm: 53.8*

How did CC(=O)Oc1c(-c2ccc(Br)o2)oc2ccccc2c1=O do in these assays?
TIM10 inh: 73.0*; tim23-1 inh: 64.9*; UPR CHOP act: 0.7; tim10-1 inh: 53.2*; UPR XBP1 act: -1.5; tim10-1 conf: 59.7*; tim10 confirm: 77.7*; tim23-1 confirm: 86.0*

How did Cn1c(/C(C#N)=C/Nc2ccccn2)nc2ccccc21 do in these assays?
TIM10 inh: 17.5; tim23-1 inh: 21.4; UPR CHOP act: -0.3; tim10-1 inh: 24.1; UPR XBP1 act: 3.9

Results for CCOc1ccc(C(=O)/C=C/c2cn(CN3CCN(C)CC3)c3ccccc23)cc1 ?
TIM10 inh: 38.9; tim23-1 inh: 67.8*; UPR CHOP act: 2.3; tim10-1 inh: 40.2*; UPR XBP1 act: 2.7; tim10-1 conf: 20.1; tim23-1 confirm: 51.0*

Results for Cc1nn(-c2ccccc2)c(C)c1C(=O)OCC(=O)NC12CC3CC(CC(C3)C1)C2 ?
TIM10 inh: 53.6*; tim23-1 inh: 61.9*; UPR CHOP act: 1.3; tim10-1 inh: 42.8*; UPR XBP1 act: -1.8; tim10-1 conf: 48.8*; tim10 confirm: 34.2*; tim23-1 confirm: 53.6*

Results for Cc1c(-c2nc3ccccc3[nH]2)cnn1C ?
TIM10 inh: 3.1; tim23-1 inh: -0.1; UPR CHOP act: 2.6; tim10-1 inh: -41.2; UPR XBP1 act: -1.7

How did O=C(NCC1CC1)c1ccc2c3n(nc2c1)-c1ccccc1CO3 do in these assays?
TIM10 inh: 44.6*; tim23-1 inh: 69.1*; UPR CHOP act: 0.2; tim10-1 inh: 42.2*; UPR XBP1 act: -4.1; tim10-1 conf: 42.3*; tim10 confirm: 44.3*; tim23-1 confirm: 68.9*

Results for COc1cccc(C(=O)NC(=S)Nc2ccccc2N2CCCC2)c1 ?
TIM10 inh: 49.2*; tim23-1 inh: 34.8; UPR CHOP act: 1.7; tim10-1 inh: 41.2*; UPR XBP1 act: -0.7; tim10-1 conf: 30.4*; tim10 confirm: 43.7*

How did C/C(=N\NC(=O)c1ccccc1O)C1C(=O)c2ccccc2C1=O do in these assays?
TIM10 inh: 72.7*; tim23-1 inh: 73.1*; UPR CHOP act: 4.7; tim10-1 inh: 53.5*; UPR XBP1 act: 1.9; tim10-1 conf: 52.5*; tim10 confirm: 70.4*; tim23-1 confirm: 79.1*

What do the screens show for `CCCn1c(N)c(C(=O)CSc2n[nH]c(-c3ccc(C)cc3)n2)c(=O)[nH]c1=O`?
TIM10 inh: 6.5; tim23-1 inh: -13.6; UPR CHOP act: -1.0; tim10-1 inh: 1.8; UPR XBP1 act: -1.8

Results for CN1CCCC2(CCCN(Cc3nc(Cc4cccc(C(F)(F)F)c4)no3)C2)C1 (centres undefined) ?
TIM10 inh: -1.0; tim23-1 inh: 19.8; UPR CHOP act: 0.0; tim10-1 inh: 6.6; UPR XBP1 act: -1.7

Results for CC(C)(C)SCCNS(=O)(=O)c1ccc(Cl)cc1 ?
TIM10 inh: 7.1; tim23-1 inh: 37.7; UPR CHOP act: 0.2; tim10-1 inh: 32.4; UPR XBP1 act: -0.8

Results for CCC(C)c1ccccc1N1CC(C(=O)Nc2ccc(N3CCOCC3)cc2)CC1=O (centres undefined) ?
TIM10 inh: 0.4; tim23-1 inh: 6.1; UPR CHOP act: -0.3; tim10-1 inh: 17.3; UPR XBP1 act: -0.1

What do the screens show for `CCCCN1C(=O)C(=O)N(CC(=O)Nc2cc(S(=O)(=O)N(C)C)ccc2C)C1=O`?
TIM10 inh: -2.0; tim23-1 inh: 14.9; UPR CHOP act: 0.2; tim10-1 inh: 3.5; UPR XBP1 act: -1.8

What do the screens show for `Cc1ccc(N(C)C(=O)c2ccc3c(Cl)c4c(nc3c2)CCC4)cc1C`?
TIM10 inh: 20.8; tim23-1 inh: 55.0*; UPR CHOP act: 4.7; tim10-1 inh: 41.1*; UPR XBP1 act: 6.9; tim10-1 conf: 34.8*; tim23-1 confirm: 55.8*

What do the screens show for `CC(=O)Nc1ccc2c(c1)CCC2=O`?
TIM10 inh: -10.0; tim23-1 inh: 1.1; UPR CHOP act: -1.0; tim10-1 inh: -9.9; UPR XBP1 act: -5.0

Results for COc1ccc(CN2C(=O)[C@H]3Cc4c([nH]c5ccccc45)C(C)(C)N3C2=O)cc1 ?
TIM10 inh: 41.3*; tim23-1 inh: 51.5*; UPR CHOP act: 0.2; tim10-1 inh: 48.5*; UPR XBP1 act: -1.4; tim10-1 conf: 39.3*; tim10 confirm: 36.5*; tim23-1 confirm: 46.9*

What do the screens show for `CCOc1ccc2cc(/C=C/C(=O)c3ccco3)c(Cl)nc2c1`?
TIM10 inh: 41.6*; tim23-1 inh: 49.1; UPR CHOP act: 8.4; tim10-1 inh: 48.8*; UPR XBP1 act: 0.5; tim10-1 conf: 36.0*; tim10 confirm: 13.6

What do the screens show for `CC(Sc1ccccc1)C(=O)NCC1COc2ccccc2O1` (centres undefined)?
TIM10 inh: 1.4; tim23-1 inh: 4.8; UPR CHOP act: 0.7; tim10-1 inh: 2.9; UPR XBP1 act: -3.1
